T cruzi inh = blocks replication of Trypanosoma cruzi. inhibition, % (test concentration not listed). AID 1885. T. cruzi beta-gal in NIH3T3, luminescence, 90 h. 300,000 compounds, 1.4% hits;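 active = mean inhibition across valid replicates above about 55%, limit read from the data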;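 note: signal also drops with host cell toxicity which is not excluded here; higher percent means less beta-gal luminescence so fewer parasites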
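System: mouse NIH/3T3 fibroblasts infected with β-gal-expressing T. cruzi Tulahuen C4 / Input: NIH/3T3 cells, 5,000 per well / Buffer or medium: Low-serum DMEM with 2% FBS / Probe or stimulus: 5000 reporter trypomastigotes per well / Schedule: ≥90 h infection period, 3 h prior cell attachment / Measured by: GalScreen luminescence, 60 min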
CSC inhib = cancer stem cell inhibition; 300,000 compounds, 1.1% hits; cancer stem cell-like cells viability, luminescence; inhibition, % at 7.5 µM; AID 2717; in the data active = inhibition above about 75%; tested in HMLE shEcad cells
Beta apoptosis = blocks beta cell apoptosis; INS-1E cytokine-induced death, ATP luminescence, 48 h; percent of positive-control rescue, neutral wells zero; protection from apoptosis, % (no concentration beside the values); 300,000 compounds, 0.8% hits;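 active = Every replicate reaches about 75%, or at least half do and their mean reaches it too, limit read from the data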;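 note: higher means more ATP so stronger rescue from cytokine killing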
PREPL inhibitor = human PREPL enzyme inhibition; recombinant PREPL, fluorescence polarization activity-based probe; 320,000 compounds, 0.68% hits; AID 2751; inhibition, % at 5.96 µM; Q4J6C6; in the data active = inhibition above about 43%
Target sequence (Q4J6C6 whole entry, looked up): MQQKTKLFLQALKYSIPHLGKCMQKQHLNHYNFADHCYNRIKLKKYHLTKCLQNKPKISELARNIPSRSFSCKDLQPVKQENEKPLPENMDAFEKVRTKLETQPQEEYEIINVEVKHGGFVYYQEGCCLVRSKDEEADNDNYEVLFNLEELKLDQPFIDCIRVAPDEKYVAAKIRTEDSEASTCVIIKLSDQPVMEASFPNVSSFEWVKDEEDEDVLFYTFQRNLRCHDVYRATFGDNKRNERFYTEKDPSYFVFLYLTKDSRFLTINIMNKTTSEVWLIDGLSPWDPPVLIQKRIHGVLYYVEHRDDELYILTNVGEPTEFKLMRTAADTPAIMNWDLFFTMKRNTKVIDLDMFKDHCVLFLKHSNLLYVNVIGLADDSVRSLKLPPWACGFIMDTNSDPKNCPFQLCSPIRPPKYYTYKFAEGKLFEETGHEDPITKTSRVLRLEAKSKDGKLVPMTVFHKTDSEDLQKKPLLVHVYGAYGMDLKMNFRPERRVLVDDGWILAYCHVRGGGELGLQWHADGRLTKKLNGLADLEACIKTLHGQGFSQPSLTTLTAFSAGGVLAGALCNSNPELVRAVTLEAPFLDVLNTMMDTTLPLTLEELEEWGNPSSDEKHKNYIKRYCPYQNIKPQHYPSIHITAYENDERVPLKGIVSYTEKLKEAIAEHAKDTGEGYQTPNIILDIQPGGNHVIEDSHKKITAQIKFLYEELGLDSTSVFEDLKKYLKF
CHOP inh = blocks CHOP induction under ER stress; CHO-K1 CHOP-promoter luciferase, tunicamycin-induced, 15-18 h; 220,000 compounds, 3.8% hits; inhibition, % at 10 µM;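 active = compounds that reduced the stress-induced luciferase reporter signal by more than about 70% of percent inhibition, limit read from the data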
GRIN3A LBD mod = modulates the human NR3A ligand-binding domain; NR3A LBD differential scanning fluorimetry, Tm shift; 0% = protein alone, 100% = glycine-bound protein; Tm shift relative to glycine control, % at 25 µM; 340,000 compounds, 2.5% hits;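 active = melting temperature shift of at least 10% of the positive control shift, at one fixed dose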
Hits are given with their value. Most compounds without a hit are left out; they make up all but 6.7% or so of the library.

`CCn1c(=NC(=O)CS(=O)(=O)c2ccc(C)cc2)sc2cccc(OC)c21` gave T cruzi inh 59, CSC inhib inactive, PREPL inhibitor inactive and GRIN3A LBD mod inactive.
Screening CCCCCSc1nc2c(cnn2-c2ccccc2)c(=O)[nH]1 returned CSC inhib inactive, Beta apoptosis inactive, PREPL inhibitor inactive, CHOP inh 71.2 and GRIN3A LBD mod inactive.
Cc1ccc(S(=O)(=O)c2c(C)nn(C(C)(C)C)c2OC(=O)C(C)C)cc1 was read as T cruzi inh inactive, CSC inhib inactive, Beta apoptosis inactive, PREPL inhibitor inactive, CHOP inh inactive and GRIN3A LBD mod inactive.
`COc1ccc(C(=O)N/N=C\C(C)=C\c2ccccc2)cc1OC` gave T cruzi inh inactive, CSC inhib inactive, Beta apoptosis inactive, PREPL inhibitor inactive and GRIN3A LBD mod inactive.
`COc1ccc(C(=O)O/N=C(/c2ccccc2)c2ccncc2)cc1` gave T cruzi inh inactive, CSC inhib inactive, Beta apoptosis inactive, PREPL inhibitor 87, CHOP inh inactive and GRIN3A LBD mod inactive.
For CCn1c(=NC(=O)c2ccc(S(=O)(=O)N(C)C)cc2)sc2cccc(OC)c21 the results were T cruzi inh inconclusive, CSC inhib inactive, Beta apoptosis inactive, PREPL inhibitor inactive, CHOP inh inactive and GRIN3A LBD mod 10.
`Cc1ccsc1/C=C(\C(=O)c1ccc(OC(C)C)cc1)c1nc2ccccc2o1` gave T cruzi inh 68, CSC inhib inactive, Beta apoptosis inactive, PREPL inhibitor inactive, CHOP inh inactive and GRIN3A LBD mod inactive.
For CCc1ccc(NS(=O)(=O)c2ccc3[nH]cc(C(=O)N4CCc5ccccc54)c(=O)c3c2)cc1 the results were T cruzi inh inactive, CSC inhib inactive, Beta apoptosis inactive, PREPL inhibitor inactive, CHOP inh inactive and GRIN3A LBD mod 12.
Screening Cc1ccc(Nc2ccc(C(F)(F)F)cc2[N+](=O)[O-])cc1 returned T cruzi inh inactive, CSC inhib inactive, Beta apoptosis inactive, PREPL inhibitor inactive, CHOP inh inactive and GRIN3A LBD mod 11.2.
For COc1ccc(NC(=O)/C(C#N)=C\c2ccc(Br)o2)cc1 the results were T cruzi inh inactive, CSC inhib inactive, Beta apoptosis inactive, PREPL inhibitor inactive, CHOP inh inactive and GRIN3A LBD mod inactive.
Screening CCCCCCCCCCCCCCCC(=O)OC(CC(=O)O)C[N+](C)(C)C (centres undefined) returned PREPL inhibitor inactive, CHOP inh inactive and GRIN3A LBD mod inactive.
CCOc1ccc(NS(=O)(=O)c2ccc3c(c2)CCN3C(=O)CCC(=O)O)cc1 was read as T cruzi inh inactive, CSC inhib inactive, Beta apoptosis inactive, PREPL inhibitor inactive, CHOP inh inactive and GRIN3A LBD mod inactive.
`O=C(CCC1CCCCC1)NCCS(=O)(=O)N1CCN(c2ccc(F)cc2)CC1` gave T cruzi inh inactive, CSC inhib inactive, PREPL inhibitor inactive and GRIN3A LBD mod 14.
`CCc1nc(N2CCN(C(C)=O)CC2)c2c3c(sc2n1)CC(C(C)(C)C)CC3` (centres undefined) gave T cruzi inh inactive, CSC inhib inactive, Beta apoptosis 118, PREPL inhibitor inactive and GRIN3A LBD mod inactive.
Screening C[C@H]1CN(S(=O)(=O)c2c(F)cccc2F)CCN1S(=O)(=O)c1ccc2c(c1)OCCO2 returned CSC inhib inactive, Beta apoptosis inactive, PREPL inhibitor inactive and GRIN3A LBD mod 11.
`O=C(c1cc(-c2cccnc2)nc2ccc(Br)cc12)N1CCN(c2ncccn2)CC1` gave T cruzi inh inactive, CSC inhib inactive, Beta apoptosis inactive, PREPL inhibitor inactive, CHOP inh inactive and GRIN3A LBD mod inactive.
O=C(Nc1cc(C(F)(F)F)ccc1N1CCCC1)C1=COCCO1 was read as T cruzi inh inactive, CSC inhib inactive, Beta apoptosis inactive, PREPL inhibitor inactive and GRIN3A LBD mod inactive.
Screening CCc1ccc(NC(=O)N(Cc2cccnc2)Cc2ccco2)cc1 returned CSC inhib inactive, Beta apoptosis inactive, PREPL inhibitor inactive, CHOP inh inactive and GRIN3A LBD mod inactive.
For Cc1ccc(N(CC(=O)NCc2ccco2)C(=O)CCC(=O)Nc2ccccn2)cc1C the results were T cruzi inh inactive, CSC inhib inactive, Beta apoptosis inactive, PREPL inhibitor inactive, CHOP inh inactive and GRIN3A LBD mod inactive.
`Cc1cc(C)c(NC(=O)C[C@H](CC(=O)O)c2cccc3ccccc23)c(C(=O)N2CCC3(CCCC3)CC2)c1` gave CHOP inh inactive.
`O=C(COc1ccc(S(=O)(=O)NCc2ccccc2)cc1Cl)NCc1ccncc1` gave T cruzi inh inactive, CSC inhib inactive, Beta apoptosis inactive, PREPL inhibitor inactive and GRIN3A LBD mod inactive.
`CCN=C1SC(C(=O)Nc2cccc(C)c2)CC(=O)N1CC` (centres undefined) gave T cruzi inh inactive, CSC inhib inactive, Beta apoptosis inactive, PREPL inhibitor inactive, CHOP inh inactive and GRIN3A LBD mod inactive.
Screening Cc1ccccc1Oc1cc(NC(=O)CCCn2nc(C)c([N+](=O)[O-])c2C)cc([N+](=O)[O-])c1 returned T cruzi inh inactive, CSC inhib inactive, Beta apoptosis 105, PREPL inhibitor inactive, CHOP inh 91 and GRIN3A LBD mod inactive.
Screening O=C1NC(c2cc(Cl)cc([N+](=O)[O-])c2O)Nc2ccccc21 (centres undefined) returned T cruzi inh inactive, CSC inhib inactive, Beta apoptosis inactive, PREPL inhibitor inactive, CHOP inh inactive and GRIN3A LBD mod 14.
For CCC(=O)c1ccc(OCC(O)CNC2CCCC2)cc1 (centres undefined) the results were T cruzi inh inactive, CSC inhib inactive, Beta apoptosis inactive, PREPL inhibitor inactive and GRIN3A LBD mod inactive.
`O=C(Nc1nc(-c2cccc([N+](=O)[O-])c2)cs1)C(c1ccccc1)c1ccccc1` gave T cruzi inh inactive, CSC inhib inactive, Beta apoptosis inactive, PREPL inhibitor inactive, CHOP inh inactive and GRIN3A LBD mod inactive.
For CC(C)N1C(=O)/C(=C\c2nc3ccccc3c(=O)n2-c2ccccc2)c2ccccc21 the results were T cruzi inh 70.6, CSC inhib 75.3, Beta apoptosis inactive, PREPL inhibitor inactive, CHOP inh inactive and GRIN3A LBD mod inactive.
S=c1[nH]nc(-c2ccc(Br)cc2)n1Cc1ccccc1 was read as T cruzi inh inactive, CSC inhib inactive, Beta apoptosis inactive, PREPL inhibitor inactive, CHOP inh inactive and GRIN3A LBD mod 14.
Screening CCN(CC)Cc1cc2[nH]c3c4ccc(Cl)cc4ncc3c2cc1OC returned T cruzi inh 61.8, CHOP inh inactive and GRIN3A LBD mod inactive.
O=C(NC1CC1)c1c[nH]c2ccc(S(=O)(=O)Nc3cccc(C(F)(F)F)c3)cc2c1=O was read as T cruzi inh inactive, CSC inhib inactive, Beta apoptosis inactive, PREPL inhibitor inactive, CHOP inh inactive and GRIN3A LBD mod 11.
O=C(NC1=NCCS1)c1cccc(S(=O)(=O)N2CCOCC2)c1 was read as CSC inhib inactive, Beta apoptosis inactive, PREPL inhibitor inactive and GRIN3A LBD mod inactive.
